Laboratory results: ChEMBL document CHEMBL1140074, “Aminoacyl-anthraquinone conjugates as telomerase inhibitors: synthesis, biophysical and biological evaluation” (J Med Chem, 2008)

Legend:
Homo sapiens [1] = organism: Homo sapiens; assay: Binding affinity to human telomeric DNA sequence assessed as stabilization of G-quadruplex at 1 uM by thermal denaturation
Summary of the method: (§1)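 Fluorescence melting in a LightCycler of 0.25 µM telomeric oligonucleotide HTS (5'-FAM, 3'-methyl red) in LiP buffer (10 mM LiOH, 50 mM KCl, pH 7.4 with H3PO4). Samples were denatured at 95 °C for 5 min, then cooled and reheated at 0.5 °C/min in 1 °C steps with 2 min equilibration per step. Excitation 488 nm, emission 520 nm. ΔTm was taken relative to ligand-free DNA.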

[2] = biological target: Telomerase reverse transcriptase (Homo sapiens, UniProt O14746); assay: Inhibition of telomerase in human JR8 cells by TRAP assay; format: cell-based
Sequence of Telomerase reverse transcriptase (O14746 whole entry): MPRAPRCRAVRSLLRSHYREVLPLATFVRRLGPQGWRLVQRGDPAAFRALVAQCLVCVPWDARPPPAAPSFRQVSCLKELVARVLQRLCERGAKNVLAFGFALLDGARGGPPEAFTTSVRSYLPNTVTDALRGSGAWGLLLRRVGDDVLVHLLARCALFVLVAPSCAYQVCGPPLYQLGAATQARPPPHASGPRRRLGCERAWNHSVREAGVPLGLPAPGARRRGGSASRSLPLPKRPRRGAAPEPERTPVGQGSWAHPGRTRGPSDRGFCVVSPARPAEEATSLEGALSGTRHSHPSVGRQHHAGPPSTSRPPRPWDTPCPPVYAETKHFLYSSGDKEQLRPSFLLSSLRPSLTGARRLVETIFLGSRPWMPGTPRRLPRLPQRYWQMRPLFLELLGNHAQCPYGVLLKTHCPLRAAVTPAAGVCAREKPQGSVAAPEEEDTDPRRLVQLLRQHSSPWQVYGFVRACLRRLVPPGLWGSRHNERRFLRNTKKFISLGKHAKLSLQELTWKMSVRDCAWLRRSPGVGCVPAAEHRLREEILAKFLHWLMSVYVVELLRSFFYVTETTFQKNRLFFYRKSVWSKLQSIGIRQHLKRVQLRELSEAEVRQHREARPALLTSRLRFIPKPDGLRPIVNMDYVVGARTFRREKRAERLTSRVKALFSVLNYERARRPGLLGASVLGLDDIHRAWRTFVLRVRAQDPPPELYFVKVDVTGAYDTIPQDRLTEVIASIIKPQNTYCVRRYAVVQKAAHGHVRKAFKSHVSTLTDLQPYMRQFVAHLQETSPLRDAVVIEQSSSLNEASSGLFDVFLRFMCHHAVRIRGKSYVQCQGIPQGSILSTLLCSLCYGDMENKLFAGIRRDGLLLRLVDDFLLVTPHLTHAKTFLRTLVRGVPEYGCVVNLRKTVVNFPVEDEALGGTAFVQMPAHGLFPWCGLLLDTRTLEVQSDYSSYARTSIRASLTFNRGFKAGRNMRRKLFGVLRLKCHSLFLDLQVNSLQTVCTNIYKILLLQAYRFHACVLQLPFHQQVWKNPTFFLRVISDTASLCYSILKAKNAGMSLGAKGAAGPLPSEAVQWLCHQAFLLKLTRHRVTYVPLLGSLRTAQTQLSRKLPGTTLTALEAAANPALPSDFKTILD
Summary of the method: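 Telomerase source was a CHAPS lysate of exponentially growing JR8 cells (500 ng protein per reaction). Elongation 30 min at 30 °C, then 30 PCR cycles. Products run on 10% PAGE with phosphorimager read-out, in triplicate. Drug levels kept below those inhibiting Taq.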

[3] = Cytotoxicity against human 293T cells expressing telomerase after 96 hrs by MTT assay; format: cell-based; settings: HEK-293T
Summary of the method: (§2)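 Cells grown in DMEM with 10% heat-inactivated FCS, penicillin/streptomycin, 37 °C, 5% CO2. Plated at 10000 cells/well and left overnight, then exposed to eight serial dilutions in triplicate for 96 h. MTT added to 0.8 mg/mL final for 2 h, formazan dissolved in DMSO, absorbance read at 540 nm. IC50 from sigmoidal dose-response fits.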

[4] = biological target: DNA polymerase I, thermostable (Thermus aquaticus, UniProt P19821); assay: Inhibition of Taq polymerase
Sequence of DNA polymerase I, thermostable (P19821 whole entry): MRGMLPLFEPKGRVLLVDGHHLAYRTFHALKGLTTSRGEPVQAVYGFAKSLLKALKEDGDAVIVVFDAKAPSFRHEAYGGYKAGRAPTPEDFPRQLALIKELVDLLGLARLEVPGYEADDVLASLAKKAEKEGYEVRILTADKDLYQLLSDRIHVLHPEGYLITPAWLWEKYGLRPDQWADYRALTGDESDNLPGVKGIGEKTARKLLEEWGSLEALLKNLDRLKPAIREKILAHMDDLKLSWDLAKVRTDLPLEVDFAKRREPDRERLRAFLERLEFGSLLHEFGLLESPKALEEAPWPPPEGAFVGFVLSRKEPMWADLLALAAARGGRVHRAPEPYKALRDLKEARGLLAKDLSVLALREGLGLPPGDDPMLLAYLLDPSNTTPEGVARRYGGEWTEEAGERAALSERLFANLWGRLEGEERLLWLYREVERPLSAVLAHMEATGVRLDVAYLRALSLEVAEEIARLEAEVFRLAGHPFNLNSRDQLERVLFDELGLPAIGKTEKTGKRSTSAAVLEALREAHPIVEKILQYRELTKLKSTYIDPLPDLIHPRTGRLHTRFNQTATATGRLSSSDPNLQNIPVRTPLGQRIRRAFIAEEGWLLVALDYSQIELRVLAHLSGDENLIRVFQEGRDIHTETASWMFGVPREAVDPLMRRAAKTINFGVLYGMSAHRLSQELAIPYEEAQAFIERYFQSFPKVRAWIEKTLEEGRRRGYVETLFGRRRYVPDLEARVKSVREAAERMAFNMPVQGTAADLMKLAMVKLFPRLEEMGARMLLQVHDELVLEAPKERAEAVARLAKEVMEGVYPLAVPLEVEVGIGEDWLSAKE
Summary of the method: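 PCR with 2.5 ng pBR322 template and primers Tup/Tdown (0.5 µM) amplifying plasmid bases 906-1064. Compounds tested from 20 nM to 40 µM. Run 25 cycles of 94 °C, 65 °C and 72 °C (30 s each). Products resolved on 2% agarose in TBE and stained with ethidium bromide.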

HeLa = assay: Cytotoxicity against human HeLa cells expressing telomerase after 96 hrs by MTT assay; format: functional, cell-based; summary of the method: as §2
Homo sapiens [5] = organism: Homo sapiens; assay: Binding affinity to human telomeric DNA sequence assessed as stabilization of G-quadruplex at 10 uM by thermal denaturation; summary of the method: as §1

Row | SMILES | ΔTm (Homo sapiens [1]) [°C] | EC50 [2] [µM] | EC50 [4] [µM] | ΔTm (Homo sapiens [5]) [°C] | IC50 [3] [µM] | IC50 (HeLa) [µM]
1 | N=C(N)NCCC[C@H](N)C(=O)NCCC(=O)Nc1ccc2c(c1)C(=O)c1ccc(NC(=O)CCNC(=O)[C@@H](N)CCCNC(=N)N)cc1C2=O | 4.8 | – | – | 25 | > 100 | 100
2 | N=C(N)NCCC[C@H](N)C(=O)NCC(=O)Nc1ccc2c(c1)C(=O)c1ccc(NC(=O)CNC(=O)[C@@H](N)CCCNC(=N)N)cc1C2=O | 9.8 | – | – | 22.9 | 86 | 89
3 | O=C1c2c(O)ccc(O)c2C(=O)c2c(NCCNCCO)ccc(NCCNCCO)c21 [MITOXANTRONE] | – | – | – | – | < 0.1 | < 0.1
4 | N[C@@H](Cc1ccccc1)C(=O)NCCNC(=O)c1ccc2c(c1)C(=O)c1ccc(C(=O)NCCNC(=O)[C@@H](N)Cc3ccccc3)cc1C2=O | 0.2 | > 40 | > 40 | 1.1 | – | –
5 | C[C@@H](O)[C@H](N)C(=O)NCCNC(=O)c1ccc2c(c1)C(=O)c1ccc(C(=O)NCCNC(=O)[C@@H](N)[C@@H](C)O)cc1C2=O | 0.4 | > 40 | > 40 | 1.9 | – | –
6 | NCC(=O)NCCNC(=O)c1ccc2c(c1)C(=O)c1ccc(C(=O)NCCNC(=O)CN)cc1C2=O | 0.3 | > 40 | > 40 | 2.9 | – | –
7 | CC[C@H](C)[C@H](N)C(=O)NCCNC(=O)c1ccc2c(c1)C(=O)c1cc(C(=O)NCCNC(=O)[C@@H](N)[C@@H](C)CC)ccc1C2=O | 0.4 | > 40 | > 40 | 3 | – | –
8 | CC[C@H](C)[C@H](N)C(=O)NCCNC(=O)c1ccc2c(c1)C(=O)c1ccc(C(=O)NCCNC(=O)[C@@H](N)[C@@H](C)CC)cc1C2=O | 0.2 | > 40 | > 40 | 1.1 | – | –
9 | CC[C@H](C)[C@H](N)C(=O)NCCC(=O)Nc1ccc2c(c1)C(=O)c1cc(NC(=O)CCNC(=O)[C@@H](N)[C@@H](C)CC)ccc1C2=O | 0.2 | > 40 | > 40 | 2.8 | – | –
10 | NCC(=O)NCCNC(=O)c1ccc2c(c1)C(=O)c1cc(C(=O)NCCNC(=O)CN)ccc1C2=O | 0.4 | > 40 | > 40 | 3.3 | – | –
11 | C[C@H](N)C(=O)NCCC(=O)Nc1ccc2c(c1)C(=O)c1ccc(NC(=O)CCNC(=O)[C@H](C)N)cc1C2=O | 0.2 | > 40 | > 40 | 8.2 | – | –
12 | N=C(N)NCCC[C@H](N)C(=O)NCCNC(=O)c1ccc2c(c1)C(=O)c1cc(C(=O)NCCNC(=O)[C@@H](N)CCCNC(=N)N)ccc1C2=O | 5.1 | – | – | 16.2 | 85 | 35
13 | C[C@H](N)C(=O)NCCNC(=O)c1ccc2c(c1)C(=O)c1ccc(C(=O)NCCNC(=O)[C@H](C)N)cc1C2=O | 0.4 | > 40 | > 40 | 4.4 | – | –
14 | CC(C)[C@H](N)C(=O)NCCC(=O)Nc1ccc2c(c1)C(=O)c1ccc(NC(=O)CCNC(=O)[C@@H](N)C(C)C)cc1C2=O | 0 | > 40 | > 40 | 6 | – | –
15 | CC(C)C[C@H](N)C(=O)NCCNC(=O)c1ccc2c(c1)C(=O)c1cc(C(=O)NCCNC(=O)[C@@H](N)CC(C)C)ccc1C2=O | 0.3 | > 40 | > 40 | 2.7 | – | –
16 | N=C(N)NCCC[C@H](N)C(=O)NCCC(=O)Nc1ccc2c(c1)C(=O)c1cc(NC(=O)CCNC(=O)[C@@H](N)CCCNC(=N)N)ccc1C2=O | 0.6 | – | – | 13.3 | – | –

Second part, led by results:

Row | ΔTm (Homo sapiens [1]) [°C] | EC50 [2] [µM] | EC50 [4] [µM] | ΔTm (Homo sapiens [5]) [°C] | SMILES | IC50 [3] [µM] | IC50 (HeLa) [µM]
17 | 6.1 | 25 | > 40 | 9.2 | C[C@H](N)C(=O)NCC(=O)Nc1ccc2c(c1)C(=O)c1ccc(NC(=O)CNC(=O)[C@H](C)N)cc1C2=O | 43 | 17
18 | 0.3 | 15 | > 40 | 9 | C[C@H](N)C(=O)NCCC(=O)Nc1ccc2c(c1)C(=O)c1cc(NC(=O)CCNC(=O)[C@H](C)N)ccc1C2=O | > 100 | 64
19 | 0.4 | 5 | > 40 | 8.6 | NCC(=O)NCC(=O)Nc1ccc2c(c1)C(=O)c1ccc(NC(=O)CNC(=O)CN)cc1C2=O | > 100 | 39
20 | 0.2 | > 40 | > 40 | 1.3 | CC(C)C[C@H](N)C(=O)NCCNC(=O)c1ccc2c(c1)C(=O)c1ccc(C(=O)NCCNC(=O)[C@@H](N)CC(C)C)cc1C2=O | – | –
21 | 12 | 0.8 | 5 | > 17 | NCCCC[C@H](N)C(=O)NCC(=O)Nc1ccc2c(c1)C(=O)c1ccc(NC(=O)CNC(=O)[C@@H](N)CCCCN)cc1C2=O | 34 | 27
22 | – | 4 | 4 | – | NC(N)=NCCC[C@H](N)C(=O)NCCC(=O)Nc1ccc2c(c1)C(=O)c1cc(NC(=O)CCNC(=O)[C@@H](N)CCCN=C(N)N)ccc1C2=O | – | –
23 | 0.7 | > 40 | > 40 | 3.8 | CC(C)C[C@H](N)C(=O)NCC(=O)Nc1ccc2c(c1)C(=O)c1ccc(NC(=O)CNC(=O)[C@@H](N)CC(C)C)cc1C2=O | – | –
24 | 0.3 | > 40 | > 40 | 2.5 | N[C@@H](CO)C(=O)NCCNC(=O)c1ccc2c(c1)C(=O)c1ccc(C(=O)NCCNC(=O)[C@@H](N)CO)cc1C2=O | – | –
25 | 0.3 | > 40 | > 40 | 3.2 | C[C@@H](O)[C@H](N)C(=O)NCCNC(=O)c1ccc2c(c1)C(=O)c1cc(C(=O)NCCNC(=O)[C@@H](N)[C@@H](C)O)ccc1C2=O | – | –
26 | 0.3 | > 40 | > 40 | 2.1 | N[C@@H](CO)C(=O)NCCNC(=O)c1ccc2c(c1)C(=O)c1cc(C(=O)NCCNC(=O)[C@@H](N)CO)ccc1C2=O | – | –
27 | 7.9 | 0.8 | 10 | 15.9 | NCCCC[C@H](N)C(=O)NCCNC(=O)c1ccc2c(c1)C(=O)c1ccc(C(=O)NCCNC(=O)[C@@H](N)CCCCN)cc1C2=O | > 100 | 100
28 | 5.2 | 3 | > 40 | 14.7 | NCCCC[C@H](N)C(=O)NCCNC(=O)c1ccc2c(c1)C(=O)c1cc(C(=O)NCCNC(=O)[C@@H](N)CCCCN)ccc1C2=O | > 100 | 84
29 | 0.5 | > 40 | > 40 | 0.6 | N[C@@H](Cc1ccccc1)C(=O)NCC(=O)Nc1ccc2c(c1)C(=O)c1ccc(NC(=O)CNC(=O)[C@@H](N)Cc3ccccc3)cc1C2=O | – | –
30 | 0.5 | > 40 | > 40 | 6 | CC(C)[C@H](N)C(=O)NCC(=O)Nc1ccc2c(c1)C(=O)c1ccc(NC(=O)CNC(=O)[C@@H](N)C(C)C)cc1C2=O | – | –
31 | 3 | 1.5 | 2.5 | 17 | NCCCC[C@H](N)C(=O)NCCC(=O)Nc1ccc2c(c1)C(=O)c1cc(NC(=O)CCNC(=O)[C@@H](N)CCCCN)ccc1C2=O | > 100 | > 100
32 | 0.1 | > 40 | > 40 | 1 | N[C@@H](Cc1ccccc1)C(=O)NCCNC(=O)c1ccc2c(c1)C(=O)c1cc(C(=O)NCCNC(=O)[C@@H](N)Cc3ccccc3)ccc1C2=O | – | –
33 | 0.3 | > 40 | > 40 | 7 | N[C@@H](Cc1ccccc1)C(=O)NCCC(=O)Nc1ccc2c(c1)C(=O)c1cc(NC(=O)CCNC(=O)[C@@H](N)Cc3ccccc3)ccc1C2=O | – | –
34 | 0.5 | > 40 | > 40 | 3.9 | C[C@H](N)C(=O)NCCNC(=O)c1ccc2c(c1)C(=O)c1cc(C(=O)NCCNC(=O)[C@H](C)N)ccc1C2=O | – | –
35 | 0.5 | > 40 | > 40 | 4.3 | N[C@@H](Cc1ccccc1)C(=O)NCCC(=O)Nc1ccc2c(c1)C(=O)c1ccc(NC(=O)CCNC(=O)[C@@H](N)Cc3ccccc3)cc1C2=O | – | –
36 | 0 | > 40 | > 40 | 5.7 | CC[C@H](C)[C@H](N)C(=O)NCCC(=O)Nc1ccc2c(c1)C(=O)c1ccc(NC(=O)CCNC(=O)[C@@H](N)[C@@H](C)CC)cc1C2=O | – | –
37 | – | 0.8 | 10 | – | NC(N)=NCCC[C@H](N)C(=O)NCCC(=O)Nc1ccc2c(c1)C(=O)c1ccc(NC(=O)CCNC(=O)[C@@H](N)CCCN=C(N)N)cc1C2=O | – | –
38 | – | 0.8 | 10 | – | NC(N)=NCCC[C@H](N)C(=O)NCC(=O)Nc1ccc2c(c1)C(=O)c1ccc(NC(=O)CNC(=O)[C@@H](N)CCCN=C(N)N)cc1C2=O | – | –
39 | – | 1.2 | 10 | – | NC(N)=NCCC[C@H](N)C(=O)NCCNC(=O)c1ccc2c(c1)C(=O)c1cc(C(=O)NCCNC(=O)[C@@H](N)CCCN=C(N)N)ccc1C2=O | – | –
